Bioassay records: PubChem BioAssay, The Scripps Research Institute Molecular Screening Center
Most compounds without a hit are left out; they make up all but 2.8% or so of the library.
PAFAH1B3 FP inh: inhibitors of human PAFAH1B3 | Q15102 | recombinant PAFAH1B3, FP-rhodamine probe, fluorescence polarization | inhibition, % at 3.39 µM | 340,000 tested, 0.28% active;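 active = inhibition above the screen-wide average of all tested compounds plus 3 SD, cut at about 25% in these data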
PAFAH1B2 inh: inhibitors of human PAFAH1B2 | recombinant PAFAH1B2, FP-rhodamine activity probe, fluorescence polarization | inhibition, % at 3.39 µM | 340,000 tested, 1.2% active | AID 492953;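 active = inhibition above the mean of all tested compounds plus 3 SD, cut at about 24% in these data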
HTRA1 inh: HTRA1 (human) protease inhibition. Q92743. recombinant HTRA1, FP-rhodamine activity-based probe, fluorescence polarization. inhibition, % at 5.96 µM. 340,000 tested, 0.5% active; in the data active = inhibition above about 36%
pPAFAH inh: pPAFAH (human) enzyme inhibition. Q13093. 330,000 tested, 1.5% active. inhibition, % at 3.39 µM. recombinant pPAFAH, FP-rhodamine probe fluorescence polarization;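 active = inhibition above the mean inhibition across the screen plus 3 SD, cut at about 25% in these data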;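 also: inhibitors block binding of the rhodamine activity-based probe so polarization drops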
Target sequence (Q13093 whole entry, looked up): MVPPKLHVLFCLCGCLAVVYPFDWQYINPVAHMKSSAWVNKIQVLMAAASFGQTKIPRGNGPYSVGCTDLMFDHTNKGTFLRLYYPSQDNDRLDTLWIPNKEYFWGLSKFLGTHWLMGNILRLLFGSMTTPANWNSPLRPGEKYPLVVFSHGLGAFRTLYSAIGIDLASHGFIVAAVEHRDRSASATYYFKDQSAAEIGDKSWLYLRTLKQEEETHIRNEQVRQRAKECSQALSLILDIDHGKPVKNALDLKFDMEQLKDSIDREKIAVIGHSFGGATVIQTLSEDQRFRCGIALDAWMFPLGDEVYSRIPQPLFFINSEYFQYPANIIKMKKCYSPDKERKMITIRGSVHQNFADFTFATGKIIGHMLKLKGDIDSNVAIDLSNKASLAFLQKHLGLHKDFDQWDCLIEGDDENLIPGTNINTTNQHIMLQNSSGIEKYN
PAFAH2 inh: inhibitors of human PAFAH2; AID 492956; recombinant PAFAH2, FP-rhodamine activity probe, fluorescence polarization; Q99487; inhibition, % at 3.39 µM; 340,000 tested, 0.99% active;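 active = inhibition above the mean over all tested compounds plus 3 SD, cut at about 30% in these data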;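 also: inhibitors block probe labeling of enzyme so polarization drops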
ABHD4 inh: inhibitors of mouse ABHD4 | purified mABHD4, FP-Rh probe fluorescence polarization | 370,000 tested, 0.54% active | inhibition, % at 8.92 µM | Q8VD66;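 active = inhibition exceeding the mean over every tested compound plus 3 SD, cut at about 30% in these data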
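system = mouse ABHD4 enzyme, wild type | medium = HEPES pH 7.0, NaCl, Pluronic buffer | also added = FP-Rh probe | incubation = Enzyme–compound pre-incubation 45 min, then probe 60 min, both 25 °C | technique = fluorescence polarization, excitation 525 nm, emission 598 nm, BODIPY TMR filters | controls = S159A mutant high control, sample median low control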
HTRA1 conf: HTRA1 (human) inhibition, confirmation; shares compounds with HTRA1 inh; recombinant HTRA1, FP-rhodamine activity-based probe, fluorescence polarization; inhibition, % at 5.96 µM; 1,600 tested, 66% active; AID 540248;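 active = mean inhibition over three repeats above a set limit taken from the earlier primary screen, cut at about 37% in these data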;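 also: inhibitors block probe binding so polarization drops and inhibition rises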
mABHD4 conf: ABHD4 (mouse) inhibition, FP confirmation | shares compounds with ABHD4 inh | purified mABHD4, FP-Rh probe fluorescence polarization | inhibition, % at 8.92 µM | 1,800 tested, 55% active | AID 720658;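 active = mean inhibition across replicates above the hit cutoff set in the primary screen, cut at about 30% in these data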
Of the large screens only hits and unclear results are named; the others gave an inactive call (follow-up assays come after a bar, where shown).

Oc1ccc(/C=N/N(c2ccccc2)c2ccccc2)cc1O	HTRA1 inh 57, pPAFAH inh 69, ABHD4 inh 42 | HTRA1 conf 97 | mABHD4 conf inactive
N#C/C(=C\c1ccc(O)c(O)c1)C(=O)NCCc1ccccc1	PAFAH1B2 inh 64, HTRA1 inh 71, pPAFAH inh 27, PAFAH2 inh 36, ABHD4 inh 51 | HTRA1 conf 93 | mABHD4 conf 33
CCC(C)(C)c1ccc(OCCCC[n+]2ccc(C)cc2)c(C(C)(C)CC)c1	ABHD4 inh 33 (no result: PAFAH1B3 FP inh, PAFAH1B2 inh, HTRA1 inh, PAFAH2 inh) | mABHD4 conf 50
COC(=O)[C@]12C[C@H](CC(=O)NCC34CC5CC(CC(C5)C3)C4)C(=O)N(CCc3ccc(OC)c(OC)c3)C1=C[C@H](C(C)C)O[C@@H]2C1CC1	none (no result: PAFAH1B3 FP inh, PAFAH1B2 inh, HTRA1 inh, pPAFAH inh, PAFAH2 inh)
O=C1CC[C@@H](CN(Cc2ccccn2)Cc2nc(Cc3cccc(C(F)(F)F)c3)no2)N1	none
Nc1[nH]c(C(=O)c2ccccc2)c(-c2ccc(Cl)c(Cl)c2)c1C(=O)NCCc1c[nH]c2ccccc12	ABHD4 inh 33 (no result: PAFAH1B3 FP inh, PAFAH1B2 inh, HTRA1 inh, pPAFAH inh, PAFAH2 inh) | mABHD4 conf inactive
COc1cc(NC(=O)c2ccccc2)c(C)cc1NC(=O)CSc1nnc(COc2ccccc2)n1Cc1ccco1	none (no result: PAFAH1B3 FP inh, PAFAH1B2 inh, HTRA1 inh, pPAFAH inh, PAFAH2 inh)
O=[N+]([O-])c1ncccc1OCCOc1ccc(Cl)cc1Cl	none (no result: PAFAH1B3 FP inh, PAFAH1B2 inh, HTRA1 inh, pPAFAH inh, PAFAH2 inh)
CCOC(=O)c1ccc(CC(=O)c2ccc(O)c(O)c2O)o1	HTRA1 inh 53, ABHD4 inh 31 (no result: pPAFAH inh) | HTRA1 conf 82 | mABHD4 conf inactive
CC(=O)CC[C@@H]1CC[C@]2(CCCN(C(=O)C3CCCC3)C2)O1	none (no result: PAFAH1B3 FP inh, PAFAH1B2 inh, HTRA1 inh, pPAFAH inh, PAFAH2 inh)
COc1ccc(N2CCN(C(=O)c3ccc(C(C)(C)C)cc3)CC2)cc1	none
Nc1[nH]c(C(=O)c2ccccc2)c(-c2ccc(Cl)c(F)c2)c1C(=O)NCCc1c[nH]c2ccccc12	ABHD4 inh 40 (no result: PAFAH1B3 FP inh, PAFAH1B2 inh, HTRA1 inh, pPAFAH inh, PAFAH2 inh) | mABHD4 conf 43
O=C(Cn1nnc(-c2ccncc2)n1)Nc1ccc(F)cc1F	none (no result: PAFAH1B3 FP inh, PAFAH1B2 inh, HTRA1 inh, pPAFAH inh, PAFAH2 inh)
COc1ccc(-c2cc(=O)c3cccc(CC(=O)O)c3o2)cc1	none (no result: PAFAH1B3 FP inh, PAFAH1B2 inh, HTRA1 inh, pPAFAH inh, PAFAH2 inh)
Cc1cccc(N=NC(=S)NNc2cccc(C)c2)c1	HTRA1 inh 36, ABHD4 inh 32 (no result: pPAFAH inh) | HTRA1 conf 45 | mABHD4 conf 58
C#CCNC(=O)C[C@H]1C[C@@]2(C(=O)OC)C(=C[C@H](COCc3ccccc3)O[C@@H]2C)N(Cc2ccco2)C1=O	none (no result: PAFAH1B3 FP inh, PAFAH1B2 inh, HTRA1 inh, pPAFAH inh, PAFAH2 inh)
CC1(C)CNc2cc(N)ccc2S1	HTRA1 inh 72, ABHD4 inh 38 | HTRA1 conf inactive | mABHD4 conf 40
CC1=NN(c2ccccc2)C(=O)C1C=Nc1ccc(N(C)C)cc1 (stereo unspecified)	pPAFAH inh 34, ABHD4 inh 39 (no result: PAFAH1B3 FP inh, PAFAH1B2 inh, HTRA1 inh, PAFAH2 inh) | mABHD4 conf inactive
Cc1cc(O)c(C=Nc2ccc(N3CCOCC3)cc2)c(C)c1Cl	none
COCCCN1C(=O)[C@H](CC(=O)NCCCN2CCCC2=O)[C@]2(C(=O)OC)CCCCC=C12	none (no result: PAFAH1B3 FP inh, PAFAH1B2 inh, HTRA1 inh, pPAFAH inh, PAFAH2 inh)
Cc1ccc2sc(NNC(=O)c3cc(=O)c4ccccc4o3)nc2c1C	HTRA1 inh 70, ABHD4 inh 41 | HTRA1 conf 132 | mABHD4 conf 59
CN1C(=O)C[C@@](C#N)(C(=O)N2CCOCC2)[C@H]1c1ccccc1	none (no result: PAFAH1B3 FP inh, PAFAH1B2 inh, HTRA1 inh, pPAFAH inh, PAFAH2 inh)
Oc1ccc(/C=N/N(c2ccccc2)c2ccccc2)c(O)c1O	HTRA1 inh 68, pPAFAH inh 69, ABHD4 inh 39 | HTRA1 conf 79 | mABHD4 conf 30
C/C(=N\Nc1nc2c(s1)CCCC2)c1ccc(Cl)cc1	HTRA1 inh 54, ABHD4 inh 32 | HTRA1 conf inactive | mABHD4 conf 50
O=C(NCc1ccccc1)OC1CCC12CCC(c1ccccc1)CC2 (stereo unspecified)	none (no result: PAFAH1B3 FP inh, PAFAH1B2 inh, HTRA1 inh, pPAFAH inh, PAFAH2 inh)
COc1ccc(S(=O)(=O)NCc2ccc3c(c2)cc(C)n3C)cc1	HTRA1 inh 40, ABHD4 inh 47 | HTRA1 conf inactive | mABHD4 conf inactive
O=C(Cc1ccc2c(c1)OCCO2)c1c(O)cc(O)cc1O	none
Nc1[nH]c(C(=O)c2ccccc2)c(-c2ccc3c(c2)OCO3)c1C(=O)NCCc1c[nH]c2ccccc12	ABHD4 inh 33 (no result: PAFAH1B3 FP inh, PAFAH1B2 inh, HTRA1 inh, pPAFAH inh, PAFAH2 inh) | mABHD4 conf 39
